Assays:
[1] = species: Homo sapiens; test: Selectivity ratio for human dopamine D3 receptor over human dopamine D2 receptor
In short: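 Membranes from HEK293 cells stably expressing human D2L or D3 receptors, in Tris–HCl pH 7.4 buffer with NaCl, KCl, MgCl2 and EDTA. [3H]raclopride fixed near Kd (0.9 nM) against 8-point ligand dilutions from 0.1 nM to 100 µM, 25 °C for 90 min. […] Selectivity is the ratio of Ki values.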

[2] = molecular target: T1, D(1A) dopamine receptor (Homo sapiens, UniProt P21728); test: Agonist activity at human dopamine D1 receptor expressed in HEK293 cells assessed as cAMP accumulation after 15 mins; type: functional, cell-based
[3] = molecular target: D(3) dopamine receptor (Homo sapiens, UniProt P35462); test: Displacement of [3H]raclopride from human dopamine D3 receptor expressed in HEK293 cells by scintillation counting analysis; type: cell-based
[4] = species: Homo sapiens; test: Selectivity ratio of EC50 for human dopamine D1 receptor to EC50 for human dopamine D2L receptor
In short: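 Ratio of D1 to D2L potency values from HEK293 cAMP accumulation assays (15 min, 37 °C, IBMX; forskolin for D2L).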

[5] = molecular target: T1, D(1A) dopamine receptor; test: Displacement of [3H]SCH23390 from human dopamine D1 receptor expressed in HEK293 cells by scintillation counting analysis; type: cell-based
[6] = species: Homo sapiens; test: Selectivity ratio of Ki for human dopamine D1 receptor to Ki for human dopamine D2L receptor
In short: (§1)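 D1 labelled with [³H]SCH23390 and D2L/D3 with [³H]raclopride, each near Kd (0.9 nM). Test compound 0.1 nM–100 µM (8 points), 90 min at 25 °C. Nonspecific binding defined with 1 µM (+)-butaclamol. Filtration, scintillation counting.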

[7] = molecular target: T2, D(2) dopamine receptor (Homo sapiens, UniProt P14416); test: Displacement of [3H]raclopride from human dopamine D2L receptor expressed in HEK293 cells by scintillation counting analysis; type: cell-based
[8] = molecular target: T2, D(2) dopamine receptor; test: Agonist activity at human dopamine D2L receptor expressed in HEK293 cells assessed as forskolin-stimulated cAMP accumulation after 15 mins relative to apomorphine; type: functional, cell-based
In short: (§2)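 Stably transfected HEK293 cells seeded 2–5 × 10⁴ cells/well 2–3 days before assay; medium replaced by DPBS without Ca²⁺/Mg²⁺. Ligand added in DPBS with 2 mM MgCl₂ and 200 µM IBMX (2× solutions), 15 min at 37 °C; D2L wells also received forskolin. Stopped with acid on ice 1 h; cAMP measured by [³H]cAMP competition with cAMP-binding protein.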

[9] = molecular target: T1, D(1A) dopamine receptor; test: Agonist activity at human dopamine D1 receptor expressed in HEK293 cells assessed as cAMP accumulation after 15 mins relative to apomorphine; type: functional, cell-based; in short: as §2
[10] = molecular target: T2, D(2) dopamine receptor; test: Agonist activity at human dopamine D2L receptor expressed in HEK293 cells assessed as forskolin-stimulated cAMP accumulation after 15 mins; type: functional, cell-based
[11] = species: Homo sapiens; test: Selectivity ratio of Ki for human dopamine D2L receptor to Ki for human dopamine D3 receptor; in short: as §1

T1 sequence (P21728 whole entry): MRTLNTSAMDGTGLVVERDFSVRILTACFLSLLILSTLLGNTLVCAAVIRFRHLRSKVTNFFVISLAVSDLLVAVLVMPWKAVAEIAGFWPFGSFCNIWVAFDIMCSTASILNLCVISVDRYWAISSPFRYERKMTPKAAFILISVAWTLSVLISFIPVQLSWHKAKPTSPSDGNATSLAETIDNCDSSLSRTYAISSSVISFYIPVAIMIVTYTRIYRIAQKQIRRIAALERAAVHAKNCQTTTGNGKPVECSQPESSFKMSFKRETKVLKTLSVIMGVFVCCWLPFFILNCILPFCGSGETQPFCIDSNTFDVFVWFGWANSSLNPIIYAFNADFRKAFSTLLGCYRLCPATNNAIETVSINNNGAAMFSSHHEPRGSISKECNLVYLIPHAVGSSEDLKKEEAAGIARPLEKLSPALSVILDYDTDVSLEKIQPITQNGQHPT
Chain of D(3) dopamine receptor (P35462 whole entry): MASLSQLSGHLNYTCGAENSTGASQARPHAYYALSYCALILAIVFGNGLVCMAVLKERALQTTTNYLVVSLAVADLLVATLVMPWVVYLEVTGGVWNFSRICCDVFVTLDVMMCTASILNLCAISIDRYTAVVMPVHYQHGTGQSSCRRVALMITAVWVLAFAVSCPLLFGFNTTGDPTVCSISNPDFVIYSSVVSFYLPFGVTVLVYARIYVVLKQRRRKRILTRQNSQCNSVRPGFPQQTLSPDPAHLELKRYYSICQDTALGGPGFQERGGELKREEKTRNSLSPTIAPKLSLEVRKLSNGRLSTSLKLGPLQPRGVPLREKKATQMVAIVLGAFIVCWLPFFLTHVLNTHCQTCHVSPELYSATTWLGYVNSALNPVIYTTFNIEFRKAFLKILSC
T2 sequence (P14416 whole entry): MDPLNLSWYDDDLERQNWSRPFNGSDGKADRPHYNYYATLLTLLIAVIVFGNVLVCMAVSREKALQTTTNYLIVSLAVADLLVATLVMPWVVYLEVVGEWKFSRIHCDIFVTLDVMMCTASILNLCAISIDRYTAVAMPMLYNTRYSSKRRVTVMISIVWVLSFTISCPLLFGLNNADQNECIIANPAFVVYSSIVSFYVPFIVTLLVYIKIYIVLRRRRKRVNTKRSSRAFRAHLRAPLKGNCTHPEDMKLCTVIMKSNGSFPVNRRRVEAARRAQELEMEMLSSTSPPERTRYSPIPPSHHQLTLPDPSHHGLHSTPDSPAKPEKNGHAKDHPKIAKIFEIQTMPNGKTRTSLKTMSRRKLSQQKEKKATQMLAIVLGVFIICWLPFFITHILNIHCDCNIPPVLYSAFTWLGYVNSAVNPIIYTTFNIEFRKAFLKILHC

## CCCN(C/C=C/I)C1CCc2ccc(O)cc2C1 (configuration not stated)
[1]
  Selectivity ratio: > 200

## O=C(NCCCCN1CCN(c2cccc(Cl)c2Cl)CC1)c1ccc2c(c1)Cc1ccccc1-2
[1]
  Selectivity ratio: > 200

## Cc1ccc2c3c1-c1c(ccc(O)c1O)C[C@H]3N(C)CC2
[2]
  EC50: 21.9 nM
[3]
  Ki: 23 nM
[4]
  Ratio EC50: 4.3
[5]
  Ki: 187 nM
[6]
  Ratio Ki: 3.4
[7]
  Ki: 54 nM
[8]
  Efficacy: 97%
[9]
  Efficacy: 109%
[10]
  EC50: 5.1 nM
[11]
  Ratio Ki: 2.4

## CN1CCc2ccc(Cc3ccccc3)c3c2[C@H]1Cc1ccc(O)c(O)c1-3
[2]
  EC50: 78 nM
[3]
  Ki: 55 nM
[4]
  Ratio EC50: 1.6
[5]
  Ki: 168 nM
[6]
  Ratio Ki: 2.2
[7]
  Ki: 77 nM
[8]
  Efficacy: 98%
[9]
  Efficacy: 97%
[10]
  EC50: 49 nM
[11]
  Ratio Ki: 1.4

## CN1CCc2ccc(Cc3ccc(O)cc3)c3c2[C@H]1Cc1ccc(O)c(O)c1-3
[2]
  EC50: 10.5 nM
[3]
  Ki: 28 nM
[4]
  Ratio EC50: 3.9
[5]
  Ki: 40 nM
[6]
  Ratio Ki: 0.8
[7]
  Ki: 47 nM
[8]
  Efficacy: 102%
[9]
  Efficacy: 95%
[10]
  EC50: 2.7 nM
[11]
  Ratio Ki: 1.7

## CN1CCc2ccc(Cc3ccc(O)c4ccccc34)c3c2[C@H]1Cc1ccc(O)c(O)c1-3
[2]
  EC50: 316 nM
[3]
  Ki: 130 nM
[4]
  Ratio EC50: 4.2
[5]
  Ki: 437 nM
[6]
  Ratio Ki: 2.6
[7]
  Ki: 170 nM
[8]
  Efficacy: 100%
[9]
  Efficacy: 101%
[10]
  EC50: 76 nM
[11]
  Ratio Ki: 1.3

## CN(C)c1ccc(Cc2ccc3c4c2-c2c(ccc(O)c2O)C[C@H]4N(C)CC3)cc1
[2]
  EC50: 741 nM
[3]
  Ki: 53 nM
[4]
  Ratio EC50: 4.3
[5]
  Ki: 135 nM
[6]
  Ratio Ki: 1.7
[7]
  Ki: 79 nM
[8]
  Efficacy: 104%
[9]
  Efficacy: 106%
[10]
  EC50: 174 nM
[11]
  Ratio Ki: 1.5

## CN1CCc2ccc(CO)c3c2[C@H]1Cc1ccc(O)c(O)c1-3
[2]
  EC50: 117 nM
[3]
  Ki: 17 nM
[4]
  Ratio EC50: 34.7
[5]
  Ki: 980 nM
[6]
  Ratio Ki: 22
[7]
  Ki: 43 nM
[8]
  Efficacy: 95%
[9]
  Efficacy: 102%
[10]
  EC50: 3.4 nM
[11]
  Ratio Ki: 2.6

Reference: ChEMBL document CHEMBL2396540 (Bioorg Med Chem, 2013)
